Assay outcomes: PubChem, several laboratories
Ins promoter up = MIN6 insulin promoter up-regulation | MIN6 insulin promoter-GFP reporter, high-content imaging; active compounds read high | z-score at 5 µM | 190,000 tested, 0.3% active | AID 1625;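 active = z-score above 3 at 5 µM with at least 500 cells counted in the well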
Arbovirus inh = antivirals against arbovirus infection. arbovirus infection cell-based antiviral screen. inhibition, % at 10 µM. 200,000 tested, 0.37% active; in the data active = inhibition above about 30%
RBBP9 inhibitor = inhibitors of human serine hydrolase RBBP9 | recombinant RBBP9, FP-Rh probe fluorescence polarization | inhibition, % at 7.94 µM | AID 1515 | O75884 | 220,000 tested, 0.2% active;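 active = inhibition above the campaign mean of all tested compounds plus 3 SD, cut at about 14% in these data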;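 also: plate controls were DMSO wells with RBBP9 for no effect and wells lacking RBBP9 protein for full effect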
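System: RBBP9 protein / Buffer or medium: Tris/NaCl buffer pH 8.0 with 0.1% Pluronic / Probe or stimulus: Serine-hydrolase probe FP-Rh, 375 nM pre-mixing / Dosing: 7.94 µM single dose, 0.794% DMSO / Times: enzyme-compound preincubation 30 min, then probe labeling 45 min, 25 °C / Technique: fluorescence polarization (mP), excitation 525 nm, emission 598 nm / Replication: singlicate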
Autophagy mod = alters autophagy in cells | MEF GFP-LC3 puncta imaging; test concentration mostly 10 µM | 190,000 tested, 0.98% active | calls only at 10 µM (by protocol);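 active = percentage of spot-positive cells more than 3 SD above its plate mean, without a fluorescence outlier flag or 80% toxicity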;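 also: spot-positive cell cutoff set from DMSO-treated cells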
PKD1 inh = blocks activity of human protein kinase D1. PKD1 kinase fluorescence polarization assay. inhibition, % (no concentration beside the values). 200,000 tested, 0.056% active. AID 797; in the data active = inhibition above about 50%
Insulin prom inh = TRM-6 insulin promoter activity inhibition. inhibition, % at 2 µM. TRM-6 cells (human fetal islet line), insulin promoter-eGFP reporter, imaging; reporter expression induced with tamoxifen. AID 1273. 130,000 tested, 0.9% active;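 active = inhibition above the mean plus 3 SD, with well images judged a real hit on visual review, cut at about 60% in these data, passing the limit was not always enough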
The depositor's hits bear a star; i = inactive; ? = inconclusive; · = no result shown; + = active, no number. Rows were chosen to be rich in hits. Some 2.1% of all compounds tested hit in one or more screens of this group.

SMILES	Ins promoter up	Arbovirus inh	RBBP9 inhibitor	Autophagy mod	PKD1 inh	Insulin prom inh
NS(=O)(=O)c1ccc(NC=C2C(=O)OC3(CCCCC3)OC2=O)cc1	3.8*	3	-7	i	-7	-33
Cc1nc2ccccc2n1-c1nc(-c2ccco2)cc(C(F)(F)F)n1	?	-32	-2	+	-11	·
C=CCc1cccc2cc(C(=O)O)c(=O)oc12	0.03	4	-5	i	7	6
CC(C)NC(=O)CSc1nc(N)c(NC(=O)c2ccco2)c(=O)[nH]1	-0.39	1	-1	i	-5	·
CC1(C)OC(=O)C(=CNc2cccc(O)c2)C(=O)O1	-0.48	7	-3	i	-12	·
Cc1ccc(OCC(=O)Nc2ccc(N3CCOCC3)cc2)c([N+](=O)[O-])n1	0.44	6	-4	i	-3	10
CCC(C)c1ccc(NC(=O)c2cccnc2)cc1 (stereo not given)	0.16	-10	2	i	-4	-10
Cc1ccc(N(C(=O)CCl)C(C(=O)NC2CCCCC2)c2cccnc2)cc1C (stereo not given)	·	-29	-9	+	-1	-163
CCOC(=O)c1nn(-c2ccc(Cl)cc2)c2nc(Nc3ccccc3)cc(=O)n12	-0.97	42*	-5	i	12	-10
CCCNS(=O)(=O)c1ccc(C(=O)NCC2CCCO2)cc1 (stereo not given)	-0.08	-1	-1	i	1	-1
C=CCn1c(-c2oc3nc(-c4ccccc4)cc(-c4ccccc4)c3c2N)n[nH]c1=S	5.6*	8	1	i	2	·
CCN1C/C(=C/c2cccc([N+](=O)[O-])c2)C(=O)/C(=C/c2cccc([N+](=O)[O-])c2)C1	0.13	-37	-8	i	0	100*
COc1ccc(C(=O)NN/C(C)=C/C(=O)C(F)(F)C(F)(F)C(F)(F)F)cc1	0.19	85*	7	i	1	50
Cc1oc(-c2ccccc2Cl)nc1CSCC(=O)N1CCCC1	0.2	33*	-6	i	2	·
CCOC(=O)c1ccc(CSc2nnc(-c3ccncc3)n2N)cc1	3.8*	1	6	i	-9	27
Oc1nc(Nc2ccc(F)cc2)sc1/C=C1\C=Nc2ccccc21	0.17	·	-2	·	·	·
CCN(CC)c1ccc2cc(-c3nnc(-c4ccncc4)o3)c(=O)oc2c1	4.4*	5	6	+	-19	48
CCOC(=O)c1c(NC(C)=O)sc2c(O)c(CN3CCN(CC)CC3)ccc12	-0.84	12	0	i	-2	86*
O=C(Nc1nnc(SCc2ccccc2Cl)s1)C1COc2ccccc2O1 (stereo not given)	0.15	41*	-10	i	0	-43
Cc1cccc(-n2nnc3c(=O)n(CC(=O)Nc4cc(C)on4)cnc32)c1	-0.02	-3	-5	i	8	0
Cc1ccc(Cl)cc1NC(=O)c1cnn2c1NC(c1ccco1)CC2C(F)(F)F (stereo not given)	·	-7	3	i	-10	-33
C[C@H](N)C(=O)OCc1ccc([N+](=O)[O-])cc1	0.19	·	-4	·	·	·
Cc1cccc(C(=O)N(c2ccccn2)C(C)c2ccco2)c1 (stereo not given)	-0.36	15	0	i	-9	-8
Cc1ccc(CN2CCN(Cc3ccc(Oc4ncccn4)cc3)CC2CCO)cc1 (stereo not given)	-0.14	0	-7	i	2	·
CCOC(=O)C1=C(c2ccccc2)O/C(=C(/C#N)C(F)(F)F)S1	-0.89	-37	2	+	-6	-14
SMILES	Ins promoter up	Arbovirus inh	RBBP9 inhibitor	Autophagy mod	PKD1 inh	Insulin prom inh
C=CCn1c(SCc2csc(C)n2)nc2sc3c(c2c1=O)CCCC3	1.4	-16	0	i	-4	71*
Cc1cccc(NC(=O)N2CCC(n3nnc4cc(C)ccc43)CC2)c1	-0.05	-6	-2	i	-2	0
O=c1[nH]c(-c2ccccc2F)nc2c1sc(=S)n2Cc1ccccc1	-0.05	13	-9	+	-4	·
COC(=O)c1sc2cc(C(F)(F)F)cnc2c1-c1ccccc1	-0.45	-4	0	i	-12	-6
OCCN(C=NC1=NN(c2cccc(C(F)(F)F)c2)CC1)CCO	·	-4	-7	i	2	3
CCOc1cc(-n2nc(C)c(C#N)c2N)nc(SC)n1	·	-13	-6	i	2	76*
Cc1nn(-c2ccccc2)c2c1C(c1ccc(O)c(O)c1)N1C(=N2)C(Nc2ccccc2)=Nc2ccccc21 (stereo not given)	0.25	-42	-40	+	11	-8
COc1cc(OC)cc(-c2nc3ccccc3c(=O)o2)c1	·	14	-5	i	-7	-231
O=C(Nc1cccnc1)C1=NN(C2CCS(=O)(=O)C2)C(=O)CC1 (stereo not given)	-0.51	8	-2	i	3	·
Cc1ccc(C(=O)CSc2nnnn2Cc2ccccc2)cc1C	-0.21	·	3	·	·	·
Cc1ccc2nc(NC(=O)C3=NN(c4ccccc4)C(=O)CC3)sc2c1	0.49	60*	-4	i	0	·
O=C(COC(=O)c1ccc(-c2nnc(-c3ccccc3)o2)cc1)c1ccccc1	-0.79	0	-1	i	-8	·
CC1CCN(C(=O)CSc2nc(N)c3c4c(sc3n2)CN(C)CC4)CC1	-0.8	5	-10	i	-15	-19
Cc1ccc(/C=N/Nc2ccc3c(C(F)(F)F)cc(C(F)(F)F)nc3n2)cc1	-0.15	-1	6	i	-4	71*
COCCN=c1scc(-c2ccco2)n1/N=C/c1ccc(O)c(O)c1O	0.85	-1	24*	i	-2	·
C/C=C/CSc1nc2c(c(=O)[nH]c(=O)n2C)n1CCC	0.27	4	6	i	-15	82*
CCCc1cc(C(=O)Nc2sc(C)c(CC)c2C#N)no1	1.2	10	-7	i	-13	70*
CC1CCCCN1C(=O)C12CCC(C)(C(=O)C1)C2(C)C (stereo not given)	1.9	4	0	i	-7	·
CCC(Sc1nc2c(cnn2-c2ccc(Cl)cc2)c(=O)[nH]1)C(=O)OC (stereo not given)	1.7	18	-5	i	6	80*
COc1ccc(/C=N/Nc2nc(Nc3ccccc3)nc(N3CCCC3)n2)cc1[N+](=O)[O-]	-1	-23	-7	+	-6	33
COc1cc(-c2cc(C(=O)Nc3ccc(N4CCOCC4)cc3)c3ccccc3n2)cc(OC)c1OC	-0.34	·	-4	·	·	·
CN(Cc1ccccc1)C(=O)COc1ccc(-c2nnco2)cc1	0.76	-4	-8	i	-2	13
Cc1cc(N(CCO)CCO)nc(-n2nc(C)cc2C)n1	-0.3	-3	-2	i	-6	13
O=C(COc1ccc(Br)cc1CNC1CCCCC1)NCCc1ccccc1	-0.65	-16	-9	i	1	·
Cc1cc(NCCO)nc(-n2nc(C)cc2C)n1	0.35	-2	-2	i	-8	79*
